Assay results as given in ChEMBL document CHEMBL1142330, “Omega-(2-Naphthyloxy) amino alkanes as a novel class of anti-hyperglycemic and lipid lowering agents” (Bioorg Med Chem, 2008).

Assays:
Rattus norvegicus [1] = test: Inhibition of cholesterol level in triton treated Charles Foster rat at 100 mg/kg, po; type: functional
In short: (§1)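 Male Charles Foster rats (200–225 g) were used, six per group. They received Triton WR-1339 200 mg/kg i.p. together with oral compound at 100 mg/kg in 2% aqueous gum acacia, over 18 h; vehicle controls were included. Rats were then fasted overnight and bled retro-orbitally. Serum total cholesterol, phospholipids and triglyceride were assayed.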

Rattus norvegicus [2] = test: Inhibition of phospholipids level in triton treated Charles Foster rat at 100 mg/kg, po; type: functional; in short: as §1
Rattus norvegicus [3] = test: Inhibition of triglyceride level in triton treated Charles Foster rat at 100 mg/kg, po; type: functional; in short: as §1
Rattus norvegicus [4] = test: Antidiabetic activity in sucrose loaded albino Sprague-Dawley rat model assessed as decrease in blood glucose level at 100 mg/kg, po; type: functional
In short: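 Male Sprague–Dawley rats were fasted overnight and used in groups of five. Baseline blood was taken, then test sample was gavaged at 100 mg/kg. A sucrose load of […] followed 30 min later.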

Rattus norvegicus [5] = test: Antidiabetic activity in streptozotocin-induced diabetic albino Sprague-Dawley rat model assessed as decrease in blood glucose level at 100 mg/kg, po; type: functional
In short: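 Overnight-fasted rats received streptozotocin 60 mg/kg i.p. in 100 mM citrate buffer, pH 4.5. After 48 h, animals with glucometer glucose of 200–400 mg/dl were grouped (n=6). Sample in 1% gum acacia was given orally at 100 mg/kg; controls received vehicle.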

Rattus norvegicus [6] = test: Antidiabetic activity in sucrose challenged streptozotocin-induced diabetic albino Sprague-Dawley rat model assessed as decrease in blood glucose level at 100 mg/kg, po; type: functional
In short: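 Diabetes was induced in overnight-fasted rats with streptozotocin 60 mg/kg i.p. in 100 mM citrate buffer, pH 4.5. Rats with glucose of 150–250 mg/dl at 48 h were selected. A sucrose load of 2.5 g/kg was given 30 min after oral dosing. Glucose was measured at 30–300 min and 24 h. Food was withheld, water allowed.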

Mus musculus [7] = test: Antidiabetic activity in db/db mouse at 100 mg/kg after 5 hrs on day 3; type: functional
Mus musculus [8] = test: Antidiabetic activity in db/db mouse at 100 mg/kg after 24 hrs on day 3; type: functional
[9] = molecular target: T1, Peroxisome proliferator-activated receptor gamma (Homo sapiens, UniProt P37231); test: Binding affinity at PPARgamma
T1 sequence (P37231 whole entry): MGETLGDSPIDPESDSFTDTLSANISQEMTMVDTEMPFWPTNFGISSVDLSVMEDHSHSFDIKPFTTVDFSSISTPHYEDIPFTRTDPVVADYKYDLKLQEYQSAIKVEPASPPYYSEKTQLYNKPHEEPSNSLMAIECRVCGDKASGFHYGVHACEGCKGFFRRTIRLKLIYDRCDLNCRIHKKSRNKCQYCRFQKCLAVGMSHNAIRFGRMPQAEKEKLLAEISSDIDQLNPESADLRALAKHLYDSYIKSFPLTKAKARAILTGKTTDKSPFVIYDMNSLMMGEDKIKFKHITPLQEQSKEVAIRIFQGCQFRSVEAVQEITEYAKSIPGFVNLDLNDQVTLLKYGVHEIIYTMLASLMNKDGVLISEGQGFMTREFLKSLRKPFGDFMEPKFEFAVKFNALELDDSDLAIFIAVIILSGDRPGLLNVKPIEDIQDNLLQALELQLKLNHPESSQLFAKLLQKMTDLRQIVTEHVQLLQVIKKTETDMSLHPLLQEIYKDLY

Rattus norvegicus [10] = test: Antidiabetic activity in glucose loaded albino Sprague-Dawley rat model assessed as decrease in blood glucose level at 100 mg/kg, po; type: functional
In short: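 Rats in groups of five were bled at baseline, then gavaged with test sample at 100 mg/kg. A glucose load of 2 g/kg was given 30 min later. Blood was collected at 30, 60, 90 and 120 min.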

Syrian golden hamster [11] = test: Inhibition of triglyceride level in Syrian golden hamster at 300 umol/kg after 10 days; type: functional; conditions: Mesocricetus auratus, 240 h
Syrian golden hamster [12] = test: Inhibition of cholesterol level in Syrian golden hamster at 300 umol/kg after 10 days; type: functional; conditions: Mesocricetus auratus, 240 h
Syrian golden hamster [13] = test: Inhibition of HDL level in Syrian golden hamster at 300 umol/kg after 10 days; type: functional; conditions: Mesocricetus auratus, 240 h
Syrian golden hamster [14] = test: Inhibition of glucose level in Syrian golden hamster at 300 umol/kg after 10 days; type: functional; conditions: Mesocricetus auratus, 240 h
Syrian golden hamster [15] = test: Inhibition of glycerol level in Syrian golden hamster at 300 umol/kg after 10 days; type: functional; conditions: Mesocricetus auratus, 240 h
[16] = molecular target: T2, Peroxisome proliferator-activated receptor alpha (Homo sapiens) (UniProt Q07869); test: Inhibition of PPARalpha at 50 uM
T2 sequence (whole entry): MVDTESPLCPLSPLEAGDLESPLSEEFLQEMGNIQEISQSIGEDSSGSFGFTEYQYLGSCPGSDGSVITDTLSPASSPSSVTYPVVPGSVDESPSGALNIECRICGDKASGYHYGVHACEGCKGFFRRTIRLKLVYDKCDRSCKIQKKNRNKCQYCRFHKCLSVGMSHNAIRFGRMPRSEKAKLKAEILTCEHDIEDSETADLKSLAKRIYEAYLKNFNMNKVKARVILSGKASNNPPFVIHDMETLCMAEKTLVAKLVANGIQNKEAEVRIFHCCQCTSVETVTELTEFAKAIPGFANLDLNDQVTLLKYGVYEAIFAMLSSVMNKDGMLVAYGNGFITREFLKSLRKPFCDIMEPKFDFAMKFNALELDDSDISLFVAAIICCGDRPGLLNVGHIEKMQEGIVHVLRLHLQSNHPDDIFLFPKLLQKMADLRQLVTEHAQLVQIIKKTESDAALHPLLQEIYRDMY

[17] = molecular target: T3, Peroxisome proliferator-activated receptor delta (Homo sapiens) (UniProt Q03181); test: Inhibition of PPARdelta at 3 uM
T3 sequence (whole entry): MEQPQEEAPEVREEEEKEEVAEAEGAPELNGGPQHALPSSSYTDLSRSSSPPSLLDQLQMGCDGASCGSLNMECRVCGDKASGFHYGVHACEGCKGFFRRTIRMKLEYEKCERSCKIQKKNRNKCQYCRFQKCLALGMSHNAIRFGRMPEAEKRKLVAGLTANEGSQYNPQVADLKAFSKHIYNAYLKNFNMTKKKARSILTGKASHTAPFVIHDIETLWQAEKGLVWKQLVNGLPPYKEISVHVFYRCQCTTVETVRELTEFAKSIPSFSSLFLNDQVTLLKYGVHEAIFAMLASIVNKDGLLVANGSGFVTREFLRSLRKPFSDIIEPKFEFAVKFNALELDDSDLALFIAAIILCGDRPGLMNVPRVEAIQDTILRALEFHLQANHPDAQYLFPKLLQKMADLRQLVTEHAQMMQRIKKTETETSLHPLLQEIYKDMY

Syrian golden hamster [18] = test: Inhibition of free fatty acids level in Syrian golden hamster at 300 umol/kg after 10 days; type: functional; conditions: Mesocricetus auratus, 240 h

SMILES | EC50 [9] | inhibition [16] | inhibition [17] | inhibition in vivo at 100 mg/kg (Rattus norvegicus [1]) | inhibition in vivo at 100 mg/kg (Rattus norvegicus [2]) | inhibition in vivo at 100 mg/kg (Rattus norvegicus [3]) | inhibition in vivo at 100 mg/kg (Rattus norvegicus [4]) | inhibition in vivo at 100 mg/kg (Rattus norvegicus [5]) | inhibition in vivo at 100 mg/kg (Rattus norvegicus [6]) | inhibition in vivo at 100 mg/kg (Mus musculus [7]) | inhibition in vivo at 100 mg/kg (Mus musculus [8]) | inhibition in vivo at 100 mg/kg (Rattus norvegicus [10]) | inhibition in vivo at 300 µmol/kg (Syrian golden hamster [11]) | inhibition in vivo at 300 µmol/kg (Syrian golden hamster [12]) | inhibition in vivo at 300 µmol/kg (Syrian golden hamster [13]) | inhibition in vivo at 300 µmol/kg (Syrian golden hamster [14]) | inhibition in vivo at 300 µmol/kg (Syrian golden hamster [15]) | inhibition in vivo at 300 µmol/kg (Syrian golden hamster [18])
C/C=C1\C(=O)C[C@H]2[C@@H]3CCC4=CC(=O)CC[C@]4(C)[C@H]3CC[C@]12C [GUGGULSTERONE] |  |  |  | 34% | 33% | 30% |  |  |  |  |  |  |  |  |  |  |  | 
COc1ccc(Cl)cc1C(=O)NCCc1ccc(S(=O)(=O)NC(=O)NC2CCCCC2)cc1 [GLYBURIDE] |  |  |  |  |  |  | 33.9% | 32.8% |  |  |  |  |  |  |  |  |  | 
c1ccc(CNCCOc2ccc3ccccc3c2)cc1 | 0.4 µM | 36.2% | 31.3% | 31% | 34% | 37% | 64% | 13% | 69.5% | 7% | 11.6% | 37.6% | 37% | 14% | 13% | 9.5% | 10% | 
CCO[C@@H](Cc1ccc(OCCc2ccc(OS(C)(=O)=O)cc2)cc1)C(=O)O |  | 55.5% |  |  |  |  |  |  |  |  |  |  |  |  |  |  |  | 
CCCCCCCCNCCCOc1ccc2ccccc2c1 |  | 11.4% | 7.9% |  |  |  | 32% |  |  |  |  | 17% |  |  |  |  |  | 
c1ccc(CNCCCOc2ccc3ccccc3c2)cc1 |  | 28.4% | 29.1% |  |  |  | 40.5% |  |  |  |  | 13.8% |  |  |  |  |  | 
Cc1ccc(NCCOc2ccc3ccccc3c2)cc1 |  |  |  | 27% | 30% | 18% | 6.99% |  |  |  |  | 2.45% |  |  |  |  |  | 
Cc1ccc(S(=O)(=O)NC(=O)NN2CC3CCCC3C2)cc1 (stereo not given) [GLICLAZIDE] |  |  |  |  |  |  | 44.8% | 27.7% |  |  |  |  |  |  |  |  |  | 
Cc1ccc(NCCCCOc2ccc3ccccc3c2)cc1 |  |  |  |  |  |  | 6.9% |  |  |  |  | 3.21% |  |  |  |  |  | 
COc1cccc(CNCCCOc2ccc3ccccc3c2)c1 |  |  |  | 14% | 22% | 22% | 8.3% |  |  |  |  | 1.23% |  |  |  |  |  | 

Further lines, with some results ahead:

EC50 [9] | inhibition [16] | inhibition [17] | SMILES | inhibition in vivo at 100 mg/kg (Rattus norvegicus [1]) | inhibition in vivo at 100 mg/kg (Rattus norvegicus [2]) | inhibition in vivo at 100 mg/kg (Rattus norvegicus [3]) | inhibition in vivo at 100 mg/kg (Rattus norvegicus [4]) | inhibition in vivo at 100 mg/kg (Rattus norvegicus [5]) | inhibition in vivo at 100 mg/kg (Rattus norvegicus [6]) | inhibition in vivo at 100 mg/kg (Mus musculus [7]) | inhibition in vivo at 100 mg/kg (Mus musculus [8]) | inhibition in vivo at 100 mg/kg (Rattus norvegicus [10]) | inhibition in vivo at 300 µmol/kg (Syrian golden hamster [11]) | inhibition in vivo at 300 µmol/kg (Syrian golden hamster [12]) | inhibition in vivo at 300 µmol/kg (Syrian golden hamster [13]) | inhibition in vivo at 300 µmol/kg (Syrian golden hamster [14]) | inhibition in vivo at 300 µmol/kg (Syrian golden hamster [15]) | inhibition in vivo at 300 µmol/kg (Syrian golden hamster [18])
33.8 µM | 44.5% | 42.6% | COc1ccc(NCCCOc2ccc3ccccc3c2)cc1 | 32.4% | 38% | 28% | 31% | 28.5% | 73.8% | 22.4% | 28.9% | 33.6% | 48% | 14% | 15% | 31% | 14% | 
 | 22.5% | 19.3% | COc1ccc(N(C)CCCOc2ccc3ccccc3c2)cc1 | 11% | 19% | 15% | 14.5% |  |  |  |  | 8.2% |  |  |  |  |  | 
 | 21.3% | 22.4% | c1ccc(CNCCCCOc2ccc3ccccc3c2)cc1 | 10.1% | 18% | 5% | 16% |  |  |  |  | 8.89% |  |  |  |  |  | 
 | 20.3% | 17.3% | CCN(CCCOc1ccc2ccccc2c1)c1ccc(OC)cc1 |  |  |  | 13.5% |  |  |  |  | 6.88% |  |  |  |  |  | 
 | 22.2% | 24.6% | COc1ccc(NCCOc2ccc3ccccc3c2)cc1 |  |  |  | 19.4% |  |  |  |  | 10.6% |  |  |  |  |  | 
 | 18.3% | 16.3% | COc1ccc(NCCCCOc2ccc3ccccc3c2)cc1 | 24% | 36% | 22% | 5.09% |  |  |  |  | 3.89% |  |  |  |  |  | 
 | 8.5% | 8.4% | CCCCN(CCCOc1ccc2ccccc2c1)c1ccc(OC)cc1 | 15% | 25% | 17% | 4.4% |  |  |  |  | 13.5% |  |  |  |  |  | 
 | 25.4% | 20.2% | COc1ccc(N(CCCOc2ccc3ccccc3c2)CC(=O)O)cc1 | 23.8% | 16.9% | 13% | 21.5% |  |  |  |  | 15.5% | 44% | 21% | 11% | 22% | 23% | 
 | 10.9% | 9.6% | CCCN(CCCOc1ccc2ccccc2c1)c1ccc(OC)cc1 | 14% | 27% | 12% | 37.2% |  |  |  |  | 11.6% |  |  |  |  |  | 
4.8 µM | 33.5% | 29.6% | CCOC(=O)CN(CCCOc1ccc2ccccc2c1)c1ccc(OC)cc1 | 21.2% | 26% | 15% | 45.4% | 6.9% | 5.6% | 12% | 15.4% | 25.9% | 68% | 22% | 16% | 34% | 7.3% | 48%
